Legend:
[1] = test system: Rattus norvegicus; assay: Intraperitoneal (ip) toxicity tested in rats is the number of animals displaying neurotoxicity / number of animals tested (8) after 0.25 hr at 100 mg / kg; assay type: organism-based; design: dose 100 mg / kg; conditions: in vivo
Outline: (§1)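 Special ip screen run by the ADD Program in male Sprague-Dawley rats. Test drug was given ip at 100 mg/kg as a solution or suspension in 0.5% methylcellulose. Neurotoxicity was scored at 0.25, 0.5, 1, 2, 4, 6, 8 and 24 h after dosing. Each result is reported as number of rats showing neurotoxicity over number tested.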

[2] = test system: Rattus norvegicus; assay: Intraperitoneal (ip) toxicity tested in rats is the number of animals displaying neurotoxicity / number of animals tested (8) after 0.50 h at 100 mg / kg; assay type: organism-based; design: dose 100 mg / kg; conditions: in vivo, 0.5 h; outline: as §1
[3] = test system: Rattus norvegicus; assay: Intraperitoneal (ip) toxicity tested in rats is the number of animals displaying neurotoxicity / number of animals tested (8) after 1 hr at 100 mg / kg; assay type: organism-based; design: dose 100 mg / kg; conditions: in vivo; outline: as §1
[4] = test system: Rattus norvegicus; assay: Intraperitoneal (ip) toxicity tested in rats is the number of animals displaying neurotoxicity / number of animals tested (8) after 2 h at 100 mg / kg; assay type: organism-based; design: dose 100 mg / kg; conditions: in vivo; outline: as §1
[5] = test system: Rattus norvegicus; assay: Intraperitoneal (ip) toxicity tested in rats is the number of animals displaying neurotoxicity / number of animals tested (8) after 24 hr at 100 mg / kg; assay type: organism-based; design: dose 100 mg / kg; conditions: in vivo; outline: as §1
[6] = test system: Rattus norvegicus; assay: Intraperitoneal (ip) toxicity tested in rats is the number of animals displaying neurotoxicity / number of animals tested (8) after 4 h at 100 mg / kg; assay type: organism-based; design: dose 100 mg / kg; conditions: in vivo; outline: as §1
[7] = test system: Rattus norvegicus; assay: Intraperitoneal (ip) toxicity tested in rats is the number of animals displaying neurotoxicity / number of animals tested (8) after 6 hr at 100 mg / kg; assay type: organism-based; design: dose 100 mg / kg; conditions: in vivo; outline: as §1
[8] = Protective index expressed as TD50 / ED50; No toxicity; assay type: functional
[9] = test system: Rattus norvegicus; assay: Toxicity observed in rats at >500 mg/kg po; conditions: in vivo
[10] = test system: Mus musculus; assay: Effective dose administered intraperitoneally in mice at 15 minutes in maximal-electroshock (MES) test; conditions: ip, 0.25 h
[11] = test system: Rattus norvegicus; assay: Anticonvulsant activity reported as duration in amygdala kindled rats at 350 mg/kg (after discharge); assay type: functional
[12] = test system: Rattus norvegicus; assay: Intraperitoneal (ip) toxicity tested in rats is the number of animals displaying neurotoxicity / number of animals tested (8) after 24 hr at 100 mg / kg (Two testing animals died); assay type: organism-based; design: dose 100 mg / kg; conditions: in vivo; outline: as §1
[13] = test system: Rattus norvegicus; assay: Intraperitoneal (ip) toxicity tested in rats is the number of animals displaying neurotoxicity / number of animals tested (8) after 8 hr at 100 mg / kg; assay type: organism-based; design: dose 100 mg / kg; conditions: in vivo; outline: as §1
[14] = test system: Rattus norvegicus; assay: Anticonvulsant activity reported as amygdala duration in amygdala kindled rats at 350 mg/kg (after discharge); assay type: functional
[15] = test system: Rattus norvegicus; assay: Anticonvulsant activity reported as duration in amygdala kindled rats at 350 mg/kg (Behavioral seizure); assay type: functional
[16] = test system: Rattus norvegicus; assay: Anticonvulsant activity reported as duration in amygdala kindled rats at 350 mg/kg (Forelimb clonus); assay type: functional
[17] = test system: Rattus norvegicus; assay: Anticonvulsant activity tested at seizure stage in amygdala kindled rats at 350 mg/kg; assay type: functional
[18] = test system: Rattus norvegicus; assay: Anticonvulsant activity reported as cortex latency in amygdala kindled rats at 350 mg/kg (after discharge); assay type: functional
[19] = test system: Rattus norvegicus; assay: Anticonvulsant activity reported as latency in amygdala kindled rats at 350 mg/kg (Behavioral seizure); assay type: functional
[20] = test system: Rattus norvegicus; assay: Anticonvulsant activity reported as latency in amygdala kindled rats at 350 mg/kg (Forelimb clonus); assay type: functional
[21] = test system: Rattus norvegicus; assay: Anticonvulsant activity reported as duration in amygdala kindled rats at 500 mg/kg (Behavioral seizure); assay type: functional
[22] = test system: Rattus norvegicus; assay: Anticonvulsant activity reported as duration in amygdala kindled rats at 500 mg/kg (Forelimb clonus); assay type: functional
[23] = test system: Rattus norvegicus; assay: Anticonvulsant activity reported as duration in amygdala kindled rats at 500 mg/kg (after discharge); assay type: functional
[24] = test system: Rattus norvegicus; assay: Anticonvulsant activity reported as amygdala duration in amygdala kindled rats at 500 mg/kg (after discharge); assay type: functional
[25] = test system: Rattus norvegicus; assay: Anticonvulsant activity tested at seizure stage in amygdala kindled rats at 500 mg/kg; assay type: functional
[26] = test system: Rattus norvegicus; assay: Anticonvulsant activity reported as cortex latency in amygdala kindled rats at 500 mg/kg (after discharge); assay type: functional
[27] = test system: Rattus norvegicus; assay: Anticonvulsant activity reported as latency in amygdala kindled rats at 500 mg/kg (Behavioral seizure); assay type: functional
[28] = test system: Rattus norvegicus; assay: Anticonvulsant activity reported as latency in amygdala kindled rats at 500 mg/kg (Forelimb clonus); assay type: functional
[29] = (§2) Protective index (TD50 / MES ED50); assay type: functional
[30] = Toxic dose was determined after intraperitoneal administration; assay type: toxicity, organism-based; conditions: rat, in vivo, ip
Outline: (§3)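 Rats were dosed intraperitoneally, with compound given as a solution or a suspension in 0.5% methylcellulose. Neurotoxicity was scored 2.0 h after dosing in 8 animals per dose level (110–440 mg/kg). TD50 in mg/kg ip was derived from the dose–response, with a range given in parentheses.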

[31] = organism: Rattus norvegicus; assay: Number of animals protected from electroshock seizure / number of animals tested (8) after 0.50 hour at 1.0 mg / kg in maximal electroshock seizures (MES); assay type: functional
Outline: (§4)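 For the intraperitoneal rat screen, compound was given as a solution or a suspension in 0.5% methylcellulose. Protection against maximal electroshock seizures was tested at 0.25 h or 0.50 h after dosing, in 8 animals per dose. Results are expressed as animals protected over animals tested, and ED50 in mg/kg ip, with a range, was derived from these counts.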

[32] = organism: Rattus norvegicus; assay: Number of animals protected from electroshock seizure / number of animals tested (8) after 0.50 hour at 2.0 mg / kg in maximal electroshock seizures (MES); assay type: functional; outline: as §4
[33] = organism: Rattus norvegicus; assay: Number of animals protected from electroshock seizure / number of animals tested (8) after 0.50 hour at 3.0 mg / kg in maximal electroshock seizures (MES); assay type: functional; outline: as §4
[34] = organism: Rattus norvegicus; assay: Number of animals protected from electroshock seizure / number of animals tested (8) after 0.50 hour at 3.5 mg / kg in maximal electroshock seizures (MES); assay type: functional; outline: as §4
[35] = organism: Rattus norvegicus; assay: Number of animals protected from electroshock seizure / number of animals tested (8) after 0.50 hour at 4.0 mg / kg in maximal electroshock seizures (MES); assay type: functional; outline: as §4
[36] = organism: Rattus norvegicus; assay: Number of animals exhibiting neurotoxicity / number of animals tested (2) after 0.25-24 h at 64 mg / kg
[37] = organism: Rattus norvegicus; assay: Number of animals exhibiting neurotoxicity / number of animals tested (2) after 0.25-24 hr at 8 mg / kg
[38] = organism: Rattus norvegicus; assay: Number of animals exhibiting neurotoxicity / number of animals tested (2) after 0.25-24 hr at 16 mg / kg
[39] = organism: Rattus norvegicus; assay: Number of animals exhibiting neurotoxicity / number of animals tested (2) after 0.25-24 hr at 32 mg / kg
[40] = Protective index expressed as TD50 / ED50; assay type: functional
[41] = test system: Mus musculus; assay: Toxicity observed in mice at >750 mg/kg ip; No Toxicity; conditions: in vivo
[42] = organism: Rattus norvegicus; assay: Number of animals protected from electroshock seizure / number of animals tested (8) after 0.25 hour at 3.6 mg / kg in maximal electroshock seizures (MES); assay type: functional; outline: as §4
[43] = organism: Rattus norvegicus; assay: Number of animals protected from electroshock seizure / number of animals tested (8) after 0.25 hour at 4.5 mg / kg in maximal electroshock seizures (MES); assay type: functional; outline: as §4
[44] = organism: Rattus norvegicus; assay: Number of animals protected from electroshock seizure / number of animals tested (8) after 0.25 hour at 7.0 mg / kg in maximal electroshock seizures (MES); assay type: functional; outline: as §4
[45] = organism: Rattus norvegicus; assay: as §2; assay type: functional
[46] = organism: Rattus norvegicus; assay: Number of animals exhibiting neurotoxicity / number of animals tested (8) after 2.0 hr at 110 mg / kg; assay type: functional; outline: as §3
[47] = organism: Rattus norvegicus; assay: Number of animals exhibiting neurotoxicity / number of animals tested (8) after 2.0 hr at 180 mg / kg; assay type: functional; outline: as §3
[48] = organism: Rattus norvegicus; assay: Number of animals exhibiting neurotoxicity / number of animals tested (8) after 2.0 hr at 220 mg / kg; assay type: functional; outline: as §3
[49] = organism: Rattus norvegicus; assay: Number of animals exhibiting neurotoxicity / number of animals tested (8) after 2.0 hr at 440 mg / kg; assay type: functional; outline: as §3
[50] = organism: Rattus norvegicus; assay: Number of animals protected from electroshock seizure / number of animals tested (8) after 0.25 hour at 1.2 mg / kg in maximal electroshock seizures (MES); assay type: functional; outline: as §4

## CC1(C)CC(O)=C/C(=N\c2ccccc2)C1
[1]
  Toxicity: 5
[2]
  Toxicity: 7
[3]
  Toxicity: 6
[4]
  Toxicity: 6
[5]
  Toxicity: 0
[6]
  Toxicity: 3
[7]
  Toxicity: 3
[8]
  PI: > 13.7
[9]
  Toxicity: Toxicity observed in mice at >500 mg/kg po
[10]
  ED50: 36.4 mg/kg

## COC(=O)C1C(=O)C=C(Nc2ccc(Cl)cc2)CC1C (stereo not given)
[11]
  Duration: 79.6 s
[1]
  Toxicity: 0
[2]
  Toxicity: 3
[3]
  Toxicity: 6
[4]
  Toxicity: 7
[12]
  Toxicity: 2
[6]
  Toxicity: 2
[7]
  Toxicity: 1
[13]
  Toxicity: 0
[14]
  Duration: 79.8 s
[15]
  Duration: 82.3 s
[16]
  Duration: 45.3 s
[17]
  Seizure stage: 5
[18]
  Latency: 2.7 s
[19]
  Latency: 2.1 s
[20]
  Latency: 9.2 s

## COC(=O)C1C(=O)C=C(NCc2ccccc2)CC1C (stereo not given)
[21]
  Duration: 79.5 s
[22]
  Duration: 44.2 s
[23]
  Duration: 78.9 s
[24]
  Duration: 73.9 s
[25]
  Seizure stage: 5
[26]
  Latency: 2.8 s
[27]
  Latency: 2.1 s
[28]
  Latency: 9.3 s

## COC(=O)C1C(=O)C=C(Nc2ccc(C(F)(F)F)cc2)CC1C (stereo not given)
[29]
  PI: > 21.7
[30]
  TD50: > 64 mg/kg
[31]
  No. of animals: 0
[32]
  No. of animals: 3
[33]
  No. of animals: 3
[34]
  No. of animals: 4
[35]
  No. of animals: 7
[36]
  No. of animals: 0
[37]
  No. of animals: 0
[38]
  No. of animals: 0
[39]
  No. of animals: 0

## CCc1ccc(NC2=CC(=O)C(C(=O)OC)C(C)C2)cc1 (stereo not given)
[1]
  Toxicity: 1
[2]
  Toxicity: 5
[3]
  Toxicity: 0
[4]
  Toxicity: 0
[5]
  Toxicity: 0
[6]
  Toxicity: 0
[7]
  Toxicity: 0
[40]
  PI: > 6.6
[41]
  Toxicity: No Toxicity
[10]
  ED50: 114 mg/kg

## COC(=O)C1C(=O)C=C(Nc2ccc(Br)cc2)CC1C (stereo not given)
[30]
  TD50: 270 mg/kg
[42]
  No. of animals: 5
[43]
  No. of animals: 3
[44]
  No. of animals: 7
[45]
  PI: 67.4
[46]
  No. of animals: 0
[47]
  No. of animals: 2
[48]
  No. of animals: 4
[49]
  No. of animals: 6
[50]
  No. of animals: 0
